Data set [1] can be described thus: Inhibition of antigen receptor-mediated NF-kappaB activity in HEK293 cells after 16 hrs by luciferase reporter gene assay. The following applies: Homo sapiens, HEK293, 16 h. A general note: Reporter assays use an easily measured gene product as a stand-in for the process of interest.
In data set [2] the test system is Liver microsomes. The data set is described as follows: Metabolic stability in human liver microsomes in PAPS co-factor system by RP-HPLC. In kind it is ADME, Microsome. Put shortly:
(§1)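 Substrate at 100 µM with HLM or S9 at 1.6 mg/mL and 100 µM PAPS in 50 mM Tris–HCl pH 7.4, 37 °C. Started by adding HLM/S9. Aliquots at 0, 5, 15, 30, 45 and 60 min stopped in cold acetonitrile and run in duplicate. Sulfation taken from parent disappearance by RP-HPLC.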
For orientation: Liver microsomes are a subcellular fraction often used to study metabolism.

The nature of data set [3]: Metabolic stability in human liver microsomes assessed as half life in NADPH co-factor system by RP-HPLC. In kind it is ADME, Microsome. Put shortly:
(§2)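 Substrate at 100 µM with human liver microsomes or S9 at 1.6 mg/mL, NADPH-generating system (NADP+, 400 µM glucose-6-phosphate, DETAPAC, 4 IU/mL G6P dehydrogenase), 50 mM potassium phosphate pH 7.4, 37 °C with shaking. Started by adding HLM/S9. Aliquots at 0–60 min stopped in cold acetonitrile and run in duplicate. Parent loss measured by RP-HPLC.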

For data set [4], the system named is Liver microsomes. The data set is described as follows: Metabolic stability in human liver microsomes in UDPG co-factor system by RP-HPLC. In kind it is ADME, Microsome. Put shortly: (§3)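 Glucuronidation with UDPG cofactor plus lecithin, using HLM or S9 in 50 mM potassium phosphate pH 7.4 at 37 °C with shaking. Started by adding HLM/S9. Aliquots at 0–60 min stopped in cold acetonitrile and run in duplicate. Parent disappearance followed by RP-HPLC.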

Data set [5] is described as follows: Metabolic stability in human liver S9 fraction in PAPS co-factor system by RP-HPLC. The class given is ADME, subcellular. Put shortly: as §1
Data set [6] is described as follows: Metabolic stability in human liver S9 fraction in UDPG co-factor system by RP-HPLC. The class given is ADME, subcellular. The essentials:
as §3

A short description of data set [7]: Metabolic stability in human liver S9 fraction assessed as half life in NADPH co-factor system by RP-HPLC. In kind it is ADME, subcellular. Put shortly:
as §2

Data set [8] deals with Cytochrome P450 3A4 (Homo sapiens, UniProt P08684). The data set is described as follows: Inhibition of CYP3A4-mediated hydroxylation of testosterone in human liver microsomes in NADPH co-factor system by RP-HPLC. In kind it is ADME, Microsome.

Where only a bound is given, the exact number is not on record here.

Sequence of Cytochrome P450 3A4 (P08684 whole entry): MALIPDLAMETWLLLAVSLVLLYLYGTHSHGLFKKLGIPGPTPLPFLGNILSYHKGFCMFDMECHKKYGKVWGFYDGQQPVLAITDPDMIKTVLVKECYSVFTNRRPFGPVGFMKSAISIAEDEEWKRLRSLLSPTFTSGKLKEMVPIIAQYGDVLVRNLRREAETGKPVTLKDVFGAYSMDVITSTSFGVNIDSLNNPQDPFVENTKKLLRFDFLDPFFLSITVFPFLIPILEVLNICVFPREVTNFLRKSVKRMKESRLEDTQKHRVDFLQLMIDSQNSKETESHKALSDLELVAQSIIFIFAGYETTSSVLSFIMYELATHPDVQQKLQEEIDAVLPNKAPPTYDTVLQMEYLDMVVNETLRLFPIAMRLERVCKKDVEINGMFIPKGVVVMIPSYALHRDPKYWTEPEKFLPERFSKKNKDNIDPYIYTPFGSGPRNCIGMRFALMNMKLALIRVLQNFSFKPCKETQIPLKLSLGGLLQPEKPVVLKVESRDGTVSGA

The term IC50 denotes the concentration at which inhibition is half-maximal. `Cc1cc2nc(N3CCN(C)CC3)n(CC(=O)c3cc(C(C)(C)C)c(O)c(C(C)(C)C)c3)c2cc1C` registered an IC50 in data set [1] of over 5 µM.

`Cc1cc2nc(N3CCC(Cc4ccccc4)CC3)n(CC(=O)c3cc(C(C)(C)C)c(O)c(C(C)(C)C)c3)c2cc1C` displayed an IC50 in data set [1] of over 5 µM.

`COCCCNc1nc2cc(C)c(C)cc2n1CC(=O)c1ccc(O)cc1` gave an IC50 in data set [1] of over 5 µM.

`Cc1cc2nc(N3CC(C)CC(C)C3)n(CC(=O)c3cc(C(C)(C)C)c(O)c(C(C)(C)C)c3)c2cc1C` (centres undefined) registered an IC50 in data set [1] of over 5 µM.

Compound `CCN1CCN(c2nc3cc(C)c(C)cc3n2CC(=O)c2cc(C(C)(C)C)c(O)c(C(C)(C)C)c2)CC1` returned an IC50 in data set [1] of over 5 µM.

`Cc1cc2nc(N3CCCCC3)n(CC(=O)c3cc(C(C)(C)C)c(O)c(C(C)(C)C)c3)c2cc1C` showed an IC50 in data set [1] of over 5 µM.

The compound `COc1ccccc1N1CCN(c2nc3cc(C)c(C)cc3n2CC(=O)c2cc(C(C)(C)C)c(O)c(C(C)(C)C)c2)CC1` yielded an IC50 in data set [1] of over 5 µM.

For orientation: half-life means the time needed for the level to fall by half in the phase considered. As to `Cc1cc2nc(NCCCO)n(CC(=O)c3cc(C(C)(C)C)c(O)c(C(C)(C)C)c3)c2cc1C`, the Stability entry in data set [2], in data set [4], in data set [5] and in data set [6] was “Stable” each time. Moreover, the IC50 in data set [1] was 0.07 µM. Besides, the half-life in data set [3] was 5.5 h; in data set [7], 15.2 h.

`Cc1cc2nc(N3CCCCC3CN(C)C)n(CC(=O)c3cc(C(C)(C)C)c(O)c(C(C)(C)C)c3)c2cc1C` (centres undefined) gave an IC50 in data set [1] of over 5 µM.

With `Cc1cc2nc(N3CCCCC3C)n(CC(=O)c3cc(C(C)(C)C)c(O)c(C(C)(C)C)c3)c2cc1C` (centres undefined), the IC50 in data set [1] was over 5 µM.

`COCCCNc1nc2cc(C)c(C)cc2n1CC(=O)c1cc(C(C)(C)C)c(O)c(C(C)(C)C)c1`: the IC50 in data set [1] turned out to be 0.25 µM; in data set [8] it was 97 µM.

Consider `Cc1cc2nc(N3CCC[C@H]3CN3CCCC3)n(CC(=O)c3cc(C(C)(C)C)c(O)c(C(C)(C)C)c3)c2cc1C`, for which the IC50 in data set [1] was over 5 µM.

For the compound `CCC1C(C)CN(c2nc3cc(C)c(C)cc3n2CC(=O)c2cc(C(C)(C)C)c(O)c(C(C)(C)C)c2)C1C` (centres undefined), the IC50 in data set [1] is over 5 µM.

In the case of `C[C@]12CC[C@H]3[C@@H](CCC4=CC(=O)CC[C@@]43C)[C@@H]1CC[C@@H]2O` [TESTOSTERONE], the half-life in data set [3] is 0.8 h.

Regarding `Cc1cc2nc(N3CCC(O)C3)n(CC(=O)c3cc(C(C)(C)C)c(O)c(C(C)(C)C)c3)c2cc1C` (centres undefined), the IC50 in data set [1] is over 5 µM.

Regarding `Cc1cc2nc(N3CCCC(C)C3)n(CC(=O)c3cc(C(C)(C)C)c(O)c(C(C)(C)C)c3)c2cc1C` (centres undefined), in data set [1], the IC50 was over 5 µM.

Consider `Cc1cc2nc(NCCCO)n(CC(=O)c3ccc(O)cc3)c2cc1C`, for which the concentration for half-maximal inhibition (IC50) in data set [1] was over 5 µM.

With `Cc1cc2nc(N3CCN(Cc4ccccc4)CC3)n(CC(=O)c3cc(C(C)(C)C)c(O)c(C(C)(C)C)c3)c2cc1C`, the Stability entry in data set [2], in data set [4], in data set [5] and in data set [6] was “Stable” throughout. The compound also showed an IC50 in data set [1] of over 5 µM. Also, the half-life in data set [7] is 4.4 h.

The compound `CCCCNc1nc2cc(C)c(C)cc2n1CC(=O)c1cc(C(C)(C)C)c(O)c(C(C)(C)C)c1` yielded an IC50 in data set [1] of 0.1 µM.

`COCCCNc1nc2cc(C)c(C)cc2n1CC(=O)c1cc(C(C)(C)C)c(OC)c(C(C)(C)C)c1` gave an IC50 in data set [1] of 0.25 µM.

For the compound `Cc1cc2nc(NCCCO)n(CC(=O)c3cc(C)c(O)c(C)c3)c2cc1C`, in data set [1], the IC50 was over 5 µM.

Consider `Cc1cc2nc(N3CCCC3)n(CC(=O)c3cc(C(C)(C)C)c(O)c(C(C)(C)C)c3)c2cc1C`, for which the IC50 in data set [1] was over 5 µM.

In data set [1], `COC[C@@H]1CCCN1c1nc2cc(C)c(C)cc2n1CC(=O)c1cc(C(C)(C)C)c(O)c(C(C)(C)C)c1` had an IC50 of over 5 µM.

As to `Cc1cc2nc(N3CCCCC3CO)n(CC(=O)c3cc(C(C)(C)C)c(O)c(C(C)(C)C)c3)c2cc1C` (centres undefined), in data set [1], the IC50 was over 5 µM.

Regarding `COc1c(C(C)(C)C)cc(C(=O)Cn2c(NCCCO)nc3cc(C)c(C)cc32)cc1C(C)(C)C`, the IC50 in data set [1] came out at 0.07 µM; in data set [8] it was 67 µM.

As to `Cc1cc2nc(N3CCN(CCO)CC3)n(CC(=O)c3cc(C(C)(C)C)c(O)c(C(C)(C)C)c3)c2cc1C`, the Stability entry in data set [2], in data set [4], in data set [5] and in data set [6] was “Stable” throughout. In data set [1], this compound registered an IC50 of over 5 µM. Further, the half-life in data set [7] is 4.6 h.

For the compound `C#CCNc1nc2cc(C)c(C)cc2n1CC(=O)c1cc(C(C)(C)C)c(O)c(C(C)(C)C)c1`, in data set [1], the IC50 was over 8 µM.

`COCCCNc1nc2cc(C)c(C)cc2n1CC(=O)c1cc(C)c(O)c(C)c1` registered an IC50 in data set [1] of over 5 µM.

Turning to `Cc1cc2nc(N3CCC(C)CC3)n(CC(=O)c3cc(C(C)(C)C)c(O)c(C(C)(C)C)c3)c2cc1C`, in data set [1], the IC50 is over 5 µM.

In turn, `Cc1cc2nc(N3CCC(O)CC3)n(CC(=O)c3cc(C(C)(C)C)c(O)c(C(C)(C)C)c3)c2cc1C` registered a concentration for half-maximal inhibition (IC50) in data set [1] of over 5 µM.

The compound `Cc1cc2nc(N3CCOCC3)n(CC(=O)c3cc(C(C)(C)C)c(O)c(C(C)(C)C)c3)c2cc1C` came in with an IC50 in data set [1] of over 5 µM.
